Results from different studies.
Lines come from different studies, so protocols differ.
Target: Receptor tyrosine-protein kinase erbB-4 (ERBB4, Homo sapiens, UniProt Q15303)

Compound	test	setting	endpoint	value
CN(C)C(=O)Cn1cc(-c2nc([C@@](C)(c3ccc(-c4cnc(N)nc4)cc3)C3CC3)no2)cn1	cell-free assay, competition with immobilised ligand	1 µM	remaining binding	100%
Cc1ccc(C(=O)NCc2ccsc2)cc1C#Cc1cn(C(C)C)c2ncnc(N)c12	enzyme activity, inhibitor	1 µM	activity vs control	52%
NS(=O)(=O)c1cc(NC(=O)C2(c3ccccc3Cl)CC2)ccc1Oc1cccc(Cl)c1	cell-free assay, competition with immobilised ligand	1 µM	remaining binding	75%
Cc1ccc(NC(=O)c2ccc(C)c(C(F)(F)F)c2)cc1C#Cc1nn(C2CCC(O)CC2)c2ncnc(N)c12 (stereo not drawn)	cell-free assay	10 µM	remaining signal	-3%
COc1cc2nccc(Oc3ccc(NC(=O)c4c5n(n(-c6ccc(F)cc6)c4=O)CCCC5)cc3)c2cc1OC	enzyme activity, inhibitor	0.1 µM	inhibition	-17%
O=C(Nc1cccnn1)N1CCC(=Cc2cccc(Oc3ccc(C(F)(F)F)cn3)c2)CC1	cell-free assay, competition with immobilised ligand	1 µM	remaining binding	100%
Cc1ccc(Nc2nccc(N(C)c3ccc4c(C)n(C)nc4c3)n2)cc1S(N)(=O)=O	enzyme activity, inhibitor	0.3 µM	inhibition	-9%
CNCc1ccccc1-c1csc([C@H](C)Nc2nc(C)nc3cc(OC)c(OC)cc23)c1	cell-free assay, competition with immobilised ligand	1 µM	remaining binding	100%
Cn1c(=O)n(-c2ccc(C(C)(C)C#N)cc2)c2c3cc(-c4cnc5ccccc5c4)ccc3ncc21	enzyme activity, inhibitor	10 µM	remaining activity	117%
CC(C)(C)c1nc2c(s1)c1nc(N)ncc1c1ccc(NS(=O)(=O)c3c(F)cccc3F)c(F)c12	enzyme activity, inhibitor, radiometric	1 µM	remaining activity	80%
Cc1ccc(NC(=O)c2ccc(CN3CCN(C)CC3)cc2)cc1Nc1nc(-c2cccnc2)cs1	cell-free assay	0.5 µM	remaining signal	93.5%
Cc1cc(C)c(-n2ccn3nc(-c4cccnc4)cc23)cc1NC(=O)c1cc(C#N)cc(S(F)(F)(F)(F)F)c1	cell-free assay, competition with immobilised ligand	0.1 µM	remaining binding	96.3%
Oc1cccc(-c2nc(N3CCOCC3)c3oc4ncccc4c3n2)c1	enzyme activity, inhibitor	10 µM	remaining activity	114%
COc1cc2ncnc(Nc3ccc(Oc4ccccc4)c(C)c3C)c2cc1OC	enzyme activity, inhibitor	1 µM	inhibition	89%
COc1cc(Nc2cnc(C#N)c(O[C@H](C)CN(C)C)n2)ncc1-c1cnn(C)c1	enzyme activity, inhibitor, radiometric	10 µM	remaining activity	94%
COc1cc2c(N3CCN(C(=O)Nc4ccc(OC(C)C)cc4)CC3)ncnc2cc1OCCCN1CCCCC1	cell-free assay	0.5 µM	remaining signal	97.3%
CNC(=O)c1cc(Oc2ccc(NC(=O)Nc3ccc(Cl)c(C(F)(F)F)c3)cc2)ccn1	enzyme activity, inhibitor	0.3 µM	inhibition	-7%
Cc1cc(NC(=O)c2cccc3cc(-c4cccc5[nH]nc(N)c45)ccc23)ccc1F	enzyme activity, inhibitor	0.1 µM	activity vs control	102%
CCN(CC)CCNC(=O)c1c(C)[nH]c(/C=C2\C(=O)Nc3ccc(F)cc32)c1C	cell-free assay	0.5 µM	remaining signal	94.8%
CO[C@@H](C)c1c(Nc2ccc([C@H](N(C)C(=O)C3CCS(=O)(=O)CC3)C(F)(F)F)cc2)cnc2cc(Cl)nn12	cell-free assay, competition with immobilised ligand	1 µM	remaining binding	84%
COc1cc(/C=C/C(=O)CC(=O)/C=C/c2ccc(O)c(OC)c2)ccc1O	enzyme activity, inhibitor	1 µM	activity vs control	71%
O=C1Nc2ccc(Cl)cc2C1=Cc1cc(Cl)c(O)c(Cl)c1	cell-free assay	0.5 µM	remaining signal	94.2%
CC/C(=N\NC(=O)NCc1cccc(O)c1)c1ccc(O)c(C)c1O	enzyme activity, inhibitor	0.1 µM	inhibition	9.9%
CCCOc1ccc([C@@H]2[C@@H](C(=O)O)[C@H](c3ccc4c(c3)OCO4)CN2CC(=O)Nc2c(CC)cccc2CC)cc1	cell-free assay, competition with immobilised ligand	1 µM	remaining binding	100%
O=C(Nc1nccs1)C(c1cc(F)ccc1O)N1Cc2ccccc2C1=O (stereo not drawn)	enzyme activity, inhibitor	1 µM	inhibition	16%
O=C(O)[C@H]1[C@H](Cn2nnc3ccccc3c2=O)CC[C@@H]1C(=O)c1ccc(OCCC2CCOCC2)cc1	cell-free assay, competition with immobilised ligand	1 µM	remaining binding	89%
O=C(CSc1nc2nccnc2c(=O)n1CCc1ccccc1)Nc1nccs1	enzyme activity, inhibitor	10 µM	inhibition	-4%
